Key:
MDA-MB-231 [1] = assay: Cell cycle arrest in human MDA-MB-231 cells assessed as accumulation at G2/M phase at 2 uM after 24 to 48 hrs by propidium iodide staining based flow cytometry (reference value: 20.2%); format: functional
In short: (§1)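 Cells were seeded at 1×10^6 per well and treated 24 h later with 0.5, 1 or 2 µM compound; DMSO-treated cells served as control. Methods give harvest at 48 h (floating plus trypsinised cells); the figure legend says 24 h. Cells were fixed in 70% ethanol for 30 min at 4 °C and stained with PI, Triton X-100 and RNase A for 15 min in the dark. 10000 events were counted by flow cytometry.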

A549 [2] = assay: Disruption of mitochondrial membrane potential in human A549 cells at 0.5 to 2 uM after 48 hrs by Rhodamine-123 staining based spectrofluorometry; format: functional
In short: (§2)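 Cells were seeded at 5×10^5 cells/mL overnight and treated with 0.5, 1 and 2 µM compound; the methods say 24 h and the results text says 48 h. Trypsinised cells were washed and stained with rhodamine-123 (2 µM in PBS) for 30 min at room temperature in the dark, washed and read by spectrofluorometer. Data are mean ± SD of three independent experiments.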

MDA-MB-231 [3] = assay: Disruption of mitochondrial membrane potential in human MDA-MB-231 cells at 0.5 to 2 uM after 48 hrs by Rhodamine-123 staining based spectrofluorometry; format: functional; in short: as §2
A549 [4] = assay: Disruption of mitochondrial membrane potential in human A549 cells after 48 hrs by Rhodamine-123 staining based spectrofluorometry; format: functional, cell-based; in short: as §2
A549 [5] = assay: Induction of apoptosis in human A549 cells assessed as late apoptotic cells at 0.5 uM after 24 hrs by Annexin V-FITC/PI dual staining based flow cytometry (reference value: 4.5%); format: functional
A549 [6] = assay: Induction of apoptosis in human A549 cells assessed as viable cells at 1 uM after 24 hrs by Annexin V-FITC/PI dual staining based flow cytometry (reference value: 85%); format: functional; conditions: A549, 24 h, read-out: Activity
A549 [7] = assay: Induction of apoptosis in human A549 cells assessed as early apoptotic cells at 1 uM after 24 hrs by Annexin V-FITC/PI dual staining based flow cytometry (reference value: 5.3%); format: functional
A549 [8] = assay: Induction of apoptosis in human A549 cells assessed as necrotic cells at 2 uM after 24 hrs by Annexin V-FITC/PI dual staining based flow cytometry (reference value: 5.2%); format: functional
MDA-MB-231 [9] = assay: Induction of apoptosis in human MDA-MB-231 cells assessed as viable cells at 0.5 uM after 24 hrs by Annexin V-FITC/PI dual staining based flow cytometry (reference value: 91%); format: functional; conditions: MDA-MB-231, 24 h, read-out: Activity
MDA-MB-231 [10] = assay: Induction of apoptosis in human MDA-MB-231 cells assessed as early apoptotic cells at 0.5 uM after 24 hrs by Annexin V-FITC/PI dual staining based flow cytometry (reference value: 0.3%); format: functional
MDA-MB-231 [11] = assay: Induction of apoptosis in human MDA-MB-231 cells assessed as late apoptotic cells at 0.5 uM after 24 hrs by Annexin V-FITC/PI dual staining based flow cytometry (reference value: 6.2%); format: functional
MDA-MB-231 [12] = assay: Induction of apoptosis in human MDA-MB-231 cells assessed as viable cells at 1 uM after 24 hrs by Annexin V-FITC/PI dual staining based flow cytometry (reference value: 91%); format: functional; conditions: MDA-MB-231, 24 h, read-out: Activity
MDA-MB-231 [13] = assay: Induction of apoptosis in human MDA-MB-231 cells assessed as early apoptotic cells at 1 uM after 24 hrs by Annexin V-FITC/PI dual staining based flow cytometry (reference value: 0.3%); format: functional
MDA-MB-231 [14] = assay: Induction of apoptosis in human MDA-MB-231 cells assessed as late apoptotic cells at 1 uM after 24 hrs by Annexin V-FITC/PI dual staining based flow cytometry (reference value: 6.2%); format: functional
MDA-MB-231 [15] = assay: Cytotoxicity against human MDA-MB-231 cells assessed as growth inhibition after 72 hrs by MTT assay; format: functional, cell-based; conditions: MDA-MB-231, 72 h
In short: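 Cells in RPMI 1640 (PC-3, A549, MDA-MB-231) or DMEM (U87MG, MCF-7) with 10% FBS, passages 4-10, were seeded at 3000-5000 per well and left 24 h. Compounds in DMSO/medium were added for 72 h; DMSO served as control. MTT (5 mg/mL) was added for 4 h and formazan dissolved in DMSO. Absorbance was read at 570 nm minus 630 nm. % inhibition was taken versus DMSO, with IC50 by probit; mean ± SD of three experiments in triplicate.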

MDA-MB-231 [16] = assay: Cytotoxicity against human MDA-MB-231 cells assessed as inhibition of colony formation after 24 hrs by methylene blue staining-based assay; format: functional, cell-based
In short: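 Clonogenic assay. Cells were plated at 500 per well and allowed to adhere 24 h. Compound was added at 0.1, 1 and 10 µM for 24 h, then medium was replaced and cells grown a further 14 days. Colonies were fixed with 4% paraformaldehyde, stained with 0.5% methylene blue in PBS for 30 min, rinsed and photographed.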

A549 [17] = assay: Cell cycle arrest in human A549 cells assessed as accumulation at S phase at 0.5 uM after 24 to 48 hrs by propidium iodide staining based flow cytometry (reference value: 18.3%); format: functional; in short: as §1
A549 [18] = assay: Cell cycle arrest in human A549 cells assessed as accumulation at G2/M phase at 0.5 uM after 24 to 48 hrs by propidium iodide staining based flow cytometry (reference value: 22.3 to 31%); format: functional; in short: as §1
A549 [19] = assay: Cell cycle arrest in human A549 cells assessed as accumulation at G0/G1 phase at 1 uM after 24 to 48 hrs by propidium iodide staining based flow cytometry (reference value: 49.1%); format: functional; in short: as §1
A549 [20] = assay: Cell cycle arrest in human A549 cells assessed as accumulation at S phase at 1 uM after 24 to 48 hrs by propidium iodide staining based flow cytometry (reference value: 18.3%); format: functional; in short: as §1
A549 [21] = assay: Cell cycle arrest in human A549 cells assessed as accumulation at G0/G1 phase at 2 uM after 24 to 48 hrs by propidium iodide staining based flow cytometry (reference value: 49.1%); format: functional; in short: as §1
A549 [22] = assay: Cell cycle arrest in human A549 cells assessed as accumulation at S phase at 2 uM after 24 to 48 hrs by propidium iodide staining based flow cytometry (reference value: 18.3%); format: functional; in short: as §1
MDA-MB-231 [23] = assay: Cell cycle arrest in human MDA-MB-231 cells assessed as accumulation at G0/G1 phase at 1 uM after 24 to 48 hrs by propidium iodide staining based flow cytometry (reference value: 74.4%); format: functional; in short: as §1
MDA-MB-231 [24] = assay: Cell cycle arrest in human MDA-MB-231 cells assessed as accumulation at S phase at 1 uM after 24 to 48 hrs by propidium iodide staining based flow cytometry (reference value: 4.6%); format: functional; in short: as §1
MDA-MB-231 [25] = assay: Cell cycle arrest in human MDA-MB-231 cells assessed as accumulation at G2/M phase at 1 uM after 24 to 48 hrs by propidium iodide staining based flow cytometry (reference value: 20.2%); format: functional; in short: as §1
MDA-MB-231 [26] = assay: Cell cycle arrest in human MDA-MB-231 cells assessed as accumulation at S phase at 2 uM after 24 to 48 hrs by propidium iodide staining based flow cytometry (reference value: 4.6%); format: functional; in short: as §1
MDA-MB-231 (human) = assay: Induction of apoptosis in human MDA-MB-231 cells assessed as early apoptotic cells at 2 uM after 24 hrs by Annexin V-FITC/PI dual staining based flow cytometry (reference value: 5.3%)

Structure (SMILES): O=C1c2ccccc2Nc2ccccc2N1Cc1cn(Cc2ccccc2)nn1
- Activity (MDA-MB-231 [1]): 63.4%
- Activity (A549 [2]): 15%
- Activity (MDA-MB-231 [3]): 20%
- Activity (A549 [4]): Dose-dependent effect
- Activity (A549 [5]): 12.7%
- viability at 1 µM (A549 [6]): 72%
- Activity (A549 [7]): 14.5%
- Activity (A549 [8]): 3.8%
- viability at 0.5 µM (MDA-MB-231 [9]): 70%
- Activity (MDA-MB-231 [10]): 16.8%
- Activity (MDA-MB-231 [11]): 10.1%
- viability at 1 µM (MDA-MB-231 [12]): 73%
- Activity (MDA-MB-231 [13]): 14.2%
- Activity (MDA-MB-231 [14]): 11.5%
- IC50 (MDA-MB-231 [15]): 730 nM
- inhibition (MDA-MB-231 [16]): Dose-dependent effect
- Activity (A549 [17]): 19.5%
- Activity (A549 [18]): 36.6%
- Activity (A549 [19]): 39.8%
- Activity (A549 [20]): 15.3%
- Activity (A549 [21]): 34.7%
- Activity (A549 [22]): 13.8%
- Activity (MDA-MB-231 [23]): 60.1%
- Activity (MDA-MB-231 [24]): 6.7%
- Activity (MDA-MB-231 [25]): 33.6%
- Activity (MDA-MB-231 [26]): 5.5%
- Activity (MDA-MB-231 (human)): 15.4%

Reference: ChEMBL document CHEMBL3763097, “Synthesis and biological evaluation of 5,10-dihydro-11H-dibenzo[b,e][1,4]diazepin-11-one structural derivatives as anti-cancer and apoptosis inducing agents” (Eur J Med Chem, 2016)
